ChEMBL document CHEMBL3576869 (ACS Med Chem Lett, 2015)

Columns and labels:
Homo sapiens = species on record: Homo sapiens; assay: Selectivity ratio of IC50 for mTOR (unknown origin) to IC50 for PI3Kalpha (unknown origin)
[1] = biological target: Serine/threonine-protein kinase mTOR (Homo sapiens, UniProt P42345); assay: Inhibition of mTOR (unknown origin) using GFP-4E-BP1 as substrate after 1 hr by TR-FRET assay
[2] = biological target: Phosphatidylinositol 4,5-bisphosphate 3-kinase catalytic subunit alpha isoform (Homo sapiens, UniProt P42336); assay: Inhibition of PI3Kalpha (unknown origin) using PIP2/PS as substrate after 1 hr by luciferase-based luminescence assay
Sequence of Phosphatidylinositol 4,5-bisphosphate 3-kinase catalytic subunit alpha isoform (P42336 whole entry, canonical isoform): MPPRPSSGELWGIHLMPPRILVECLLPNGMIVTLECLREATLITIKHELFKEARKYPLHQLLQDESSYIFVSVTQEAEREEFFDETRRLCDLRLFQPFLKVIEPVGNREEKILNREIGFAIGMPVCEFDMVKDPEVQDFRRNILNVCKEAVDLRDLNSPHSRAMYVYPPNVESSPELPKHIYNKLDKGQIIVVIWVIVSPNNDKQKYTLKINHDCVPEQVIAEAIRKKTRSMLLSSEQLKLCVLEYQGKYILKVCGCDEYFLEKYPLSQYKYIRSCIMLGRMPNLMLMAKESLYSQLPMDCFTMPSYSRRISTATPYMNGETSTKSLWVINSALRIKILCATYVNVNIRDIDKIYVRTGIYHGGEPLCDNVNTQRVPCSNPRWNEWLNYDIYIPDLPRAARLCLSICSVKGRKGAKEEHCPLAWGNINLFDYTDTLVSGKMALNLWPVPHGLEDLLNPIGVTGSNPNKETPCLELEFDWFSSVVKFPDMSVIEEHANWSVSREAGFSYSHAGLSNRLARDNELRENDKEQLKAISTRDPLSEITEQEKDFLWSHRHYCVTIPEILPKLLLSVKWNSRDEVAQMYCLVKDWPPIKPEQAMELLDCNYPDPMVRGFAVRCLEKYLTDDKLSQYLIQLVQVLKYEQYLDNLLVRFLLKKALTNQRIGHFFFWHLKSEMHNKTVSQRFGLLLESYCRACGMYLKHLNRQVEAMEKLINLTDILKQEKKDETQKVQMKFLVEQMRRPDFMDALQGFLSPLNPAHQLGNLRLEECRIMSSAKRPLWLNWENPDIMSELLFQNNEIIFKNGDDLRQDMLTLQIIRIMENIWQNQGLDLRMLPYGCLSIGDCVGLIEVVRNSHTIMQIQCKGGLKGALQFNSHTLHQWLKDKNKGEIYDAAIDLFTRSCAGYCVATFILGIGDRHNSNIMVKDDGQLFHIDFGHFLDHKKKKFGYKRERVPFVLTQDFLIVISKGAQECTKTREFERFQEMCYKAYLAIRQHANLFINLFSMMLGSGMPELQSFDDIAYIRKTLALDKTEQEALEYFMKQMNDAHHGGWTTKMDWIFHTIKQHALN

SK-OV-3 = assay: Cytotoxicity against human SKOV3 cells harboring PIK3CA mutant assessed as growth inhibition after 4 days by CellTiter-Glo luminescent cell viability assay; assay type: functional, cell-based; settings: SK-OV-3, 96 h
Method in brief: (§1)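 Proliferation panel of human cancer lines carrying either a PIK3CA mutation or a PTEN deletion, with A549 as the one line carrying neither. Growth inhibition is reported as IC50.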

[3] = Apparent permeability across basolateral to apical side in human Caco2 cells at 10 uM after 1.5 hrs by LC/MS/MS analysis; assay type: ADME, cell-based; settings: Caco-2
A549 = assay: Cytotoxicity against PTEN deletion mutant/PIK3CA mutant-deficient human A549 cells assessed as growth inhibition after 4 days by CellTiter-Glo luminescent cell viability assay; assay type: functional, cell-based; settings: A549, 96 h; method in brief: as §1
[4] = Permeability of the compound after 5 hrs by PAMPA; assay type: physicochemical; settings: read-out: permeability
[5] = Apparent permeability across apical to basolateral side in human Caco2 cells at 10 uM after 1.5 hrs by LC/MS/MS analysis; assay type: ADME, cell-based; settings: Caco-2
[6] = Efflux ratio of apparent permeability across basolateral to apical side over apical to basolateral side in human Caco2 cells; assay type: ADME, cell-based; settings: Caco-2
[7] = biological target: T1, Phosphatidylinositol 4,5-bisphosphate 3-kinase catalytic subunit delta isoform (Homo sapiens, UniProt O00329); assay: Inhibition of PI3Kdelta (unknown origin) using PIP2/PS as substrate after 1 hr by luciferase-based luminescence assay
T1 sequence (O00329 whole entry): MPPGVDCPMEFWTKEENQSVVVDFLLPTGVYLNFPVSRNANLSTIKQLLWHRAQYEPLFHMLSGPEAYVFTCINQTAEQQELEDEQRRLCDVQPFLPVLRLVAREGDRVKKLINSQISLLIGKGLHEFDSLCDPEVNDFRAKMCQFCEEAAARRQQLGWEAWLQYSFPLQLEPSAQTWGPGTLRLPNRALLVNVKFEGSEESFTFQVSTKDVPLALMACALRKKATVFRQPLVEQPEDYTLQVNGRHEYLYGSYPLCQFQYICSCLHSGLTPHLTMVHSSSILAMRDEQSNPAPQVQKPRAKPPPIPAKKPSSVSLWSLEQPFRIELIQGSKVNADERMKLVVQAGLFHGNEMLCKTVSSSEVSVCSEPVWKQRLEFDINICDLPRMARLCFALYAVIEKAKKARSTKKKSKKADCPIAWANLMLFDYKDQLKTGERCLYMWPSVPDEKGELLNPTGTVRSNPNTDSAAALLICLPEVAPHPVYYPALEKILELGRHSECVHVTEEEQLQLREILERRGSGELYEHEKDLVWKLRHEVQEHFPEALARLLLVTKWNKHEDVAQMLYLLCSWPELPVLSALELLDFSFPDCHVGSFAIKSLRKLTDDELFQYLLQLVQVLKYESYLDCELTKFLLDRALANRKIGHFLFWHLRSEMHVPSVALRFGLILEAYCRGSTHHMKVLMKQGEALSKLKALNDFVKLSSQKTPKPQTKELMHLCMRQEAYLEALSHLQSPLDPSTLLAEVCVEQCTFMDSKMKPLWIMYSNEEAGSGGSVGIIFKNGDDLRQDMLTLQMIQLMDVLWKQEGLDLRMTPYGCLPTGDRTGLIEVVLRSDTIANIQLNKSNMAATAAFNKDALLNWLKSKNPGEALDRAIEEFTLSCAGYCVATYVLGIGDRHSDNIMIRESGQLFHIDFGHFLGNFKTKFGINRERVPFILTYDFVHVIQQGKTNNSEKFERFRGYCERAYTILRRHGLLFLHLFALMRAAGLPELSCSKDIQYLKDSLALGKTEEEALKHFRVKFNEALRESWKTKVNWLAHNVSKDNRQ

NCI-H1975 = assay: Cytotoxicity against human NCI-H1975 cells harboring PIK3CA mutant assessed as growth inhibition after 4 days by CellTiter-Glo luminescent cell viability assay; assay type: functional, cell-based; settings: NCI-H1975, 96 h; method in brief: as §1
[8] = Cytotoxicity against human H460 cells harboring PIK3CA mutant assessed as growth inhibition after 4 days by CellTiter-Glo luminescent cell viability assay; assay type: functional, cell-based; settings: NCI-H460, 96 h; method in brief: as §1
[9] = biological target: Phosphatidylinositol 4,5-bisphosphate 3-kinase catalytic subunit gamma isoform (Homo sapiens, UniProt P48736); assay: Inhibition of PI3Kgamma (unknown origin) using PIP2/PS as substrate after 1 hr by luciferase-based luminescence assay
Sequence of Phosphatidylinositol 4,5-bisphosphate 3-kinase catalytic subunit gamma isoform (P48736 whole entry, canonical isoform): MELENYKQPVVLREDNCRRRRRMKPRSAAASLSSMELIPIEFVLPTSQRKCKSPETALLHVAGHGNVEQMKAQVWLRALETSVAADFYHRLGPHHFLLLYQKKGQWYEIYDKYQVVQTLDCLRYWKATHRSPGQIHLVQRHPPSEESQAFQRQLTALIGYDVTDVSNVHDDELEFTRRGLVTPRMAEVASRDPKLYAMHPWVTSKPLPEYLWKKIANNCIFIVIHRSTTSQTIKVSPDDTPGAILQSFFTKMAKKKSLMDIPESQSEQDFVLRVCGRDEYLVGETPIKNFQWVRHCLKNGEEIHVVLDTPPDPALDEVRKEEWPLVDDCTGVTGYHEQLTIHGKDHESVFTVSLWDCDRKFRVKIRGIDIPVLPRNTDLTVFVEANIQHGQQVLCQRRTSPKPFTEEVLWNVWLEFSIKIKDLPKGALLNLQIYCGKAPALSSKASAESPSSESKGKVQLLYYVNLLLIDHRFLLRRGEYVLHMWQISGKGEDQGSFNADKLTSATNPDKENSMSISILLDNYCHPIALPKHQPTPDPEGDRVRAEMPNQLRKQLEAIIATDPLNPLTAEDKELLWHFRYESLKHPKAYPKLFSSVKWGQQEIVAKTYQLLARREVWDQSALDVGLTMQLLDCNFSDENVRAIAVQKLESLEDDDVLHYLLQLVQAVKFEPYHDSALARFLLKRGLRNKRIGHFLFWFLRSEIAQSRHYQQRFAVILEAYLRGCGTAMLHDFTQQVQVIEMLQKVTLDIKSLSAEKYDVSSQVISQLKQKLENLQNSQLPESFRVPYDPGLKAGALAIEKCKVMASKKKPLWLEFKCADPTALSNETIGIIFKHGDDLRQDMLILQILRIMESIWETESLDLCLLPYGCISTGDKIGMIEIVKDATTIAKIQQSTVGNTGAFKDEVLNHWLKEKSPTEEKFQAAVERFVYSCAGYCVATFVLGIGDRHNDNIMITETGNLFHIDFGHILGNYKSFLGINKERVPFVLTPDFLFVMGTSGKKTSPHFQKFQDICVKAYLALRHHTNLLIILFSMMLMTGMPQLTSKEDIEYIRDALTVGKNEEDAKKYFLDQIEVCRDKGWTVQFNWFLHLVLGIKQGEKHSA

T47D = assay: Cytotoxicity against human T47D cells harboring PIK3CA mutant assessed as growth inhibition after 4 days by CellTiter-Glo luminescent cell viability assay; assay type: functional, cell-based; settings: 96 h; method in brief: as §1
[10] = biological target: Phosphatidylinositol 4,5-bisphosphate 3-kinase catalytic subunit beta isoform (Homo sapiens, UniProt P42338); assay: Inhibition of PI3Kbeta (unknown origin) using PIP2/PS as substrate after 1 hr by luciferase-based luminescence assay
Sequence of Phosphatidylinositol 4,5-bisphosphate 3-kinase catalytic subunit beta isoform (P42338 whole entry, canonical isoform): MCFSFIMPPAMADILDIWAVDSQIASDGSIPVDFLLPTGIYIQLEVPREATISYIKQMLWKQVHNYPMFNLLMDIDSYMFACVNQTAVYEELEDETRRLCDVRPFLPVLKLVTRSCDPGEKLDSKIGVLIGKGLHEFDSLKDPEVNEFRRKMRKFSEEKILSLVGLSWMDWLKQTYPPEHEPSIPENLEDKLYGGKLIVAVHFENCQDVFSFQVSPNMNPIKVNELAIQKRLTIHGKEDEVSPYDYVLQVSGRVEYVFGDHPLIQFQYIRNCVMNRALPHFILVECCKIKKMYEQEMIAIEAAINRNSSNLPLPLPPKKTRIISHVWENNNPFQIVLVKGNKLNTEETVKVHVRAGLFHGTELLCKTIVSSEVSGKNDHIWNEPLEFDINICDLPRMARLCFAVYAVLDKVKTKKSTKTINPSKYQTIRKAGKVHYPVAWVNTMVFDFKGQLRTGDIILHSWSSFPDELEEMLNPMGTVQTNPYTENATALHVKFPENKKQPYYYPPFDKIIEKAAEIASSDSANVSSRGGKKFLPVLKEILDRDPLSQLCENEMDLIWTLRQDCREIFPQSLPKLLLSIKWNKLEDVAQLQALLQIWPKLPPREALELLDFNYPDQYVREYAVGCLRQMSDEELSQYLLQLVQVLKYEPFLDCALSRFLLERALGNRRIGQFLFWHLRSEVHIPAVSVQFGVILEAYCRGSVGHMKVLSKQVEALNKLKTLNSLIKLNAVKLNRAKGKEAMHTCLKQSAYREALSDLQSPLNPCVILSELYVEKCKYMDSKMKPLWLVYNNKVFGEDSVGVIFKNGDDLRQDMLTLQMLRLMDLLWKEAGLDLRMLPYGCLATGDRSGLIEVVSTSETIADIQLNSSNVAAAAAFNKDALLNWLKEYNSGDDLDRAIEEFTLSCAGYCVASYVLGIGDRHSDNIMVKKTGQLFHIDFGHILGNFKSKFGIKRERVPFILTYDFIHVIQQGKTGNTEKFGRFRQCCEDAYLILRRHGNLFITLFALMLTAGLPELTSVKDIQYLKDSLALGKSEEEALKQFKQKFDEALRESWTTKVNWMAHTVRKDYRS

[11] = Inhibition of PI3K in human T47D cells assessed as inhibition of AKT phosphorylation at Ser 473 after 4 hrs by Western blot analysis; assay type: cell-based
U-87 MG = assay: Cytotoxicity against human U87MG cells harboring PTEN deletion mutant assessed as growth inhibition after 4 days by CellTiter-Glo luminescent cell viability assay; assay type: functional, cell-based, U-87MG ATCC; settings: 96 h; method in brief: as §1

Row | Ratio IC50 (Homo sapiens) | IC50 [1] | IC50 [2] | SMILES | further results
1 | 2.1 | 0.2 nM | 0.095 nM | COc1ncc(-c2ccc3ncnc(-c4ccncc4)c3c2)cc1NS(=O)(=O)c1ccc(F)cc1F | –
2 | 146 | 43.7 nM | 0.3 nM | O=S(=O)(Nc1cc(-c2cc3c(-c4ccncc4)ncnc3s2)cnc1Cl)c1ccc(F)cc1 | –
3 | 0.52 | – | – | COc1ncc(-c2cnc3nc(N)nc(-c4ccncc4)c3c2)cc1NS(=O)(=O)c1ccc(F)cc1F | –
4 | 1.2 | 62.3 nM | 51.7 nM | COc1ncc(-c2cnc3ncnc(-c4ccncc4)c3c2)cc1NS(=O)(=O)c1ccc(F)cc1F | –
5 | 80 | 21.6 nM | 0.27 nM | COc1ncc(-c2ccc3nncc(-c4ccncc4)c3c2)cc1NS(=O)(=O)c1ccc(F)cc1F | –
6 | – | – | 1230 nM | COc1ccc(-c2cc3c(-c4ccncc4)ncnc3s2)cn1 | –
7 | – | – | 17 nM | COc1ncc(-c2cc3c(-c4ccncc4)ncnc3s2)cc1NS(=O)(=O)c1ccc(C(F)(F)F)cc1 | –
8 | – | – | 43.1 nM | COc1ncc(-c2cc3c(-c4ccncc4)ncnc3s2)cc1NS(C)(=O)=O | –
9 | – | – | 3490 nM | COc1ncc(-c2cc3c(-c4ccncc4)ncnc3s2)cn1 | –
10 | 203 | 345 nM | 1.7 nM | Cc1ncc(-c2cc3c(-c4ccncc4)ncnc3s2)cc1NS(=O)(=O)c1ccc(F)cc1F | –
11 | 7.5 | 0.75 nM | 0.1 nM | COc1ncc(-c2ccc3nccc(-c4ccncc4)c3c2)cc1NS(=O)(=O)c1ccc(F)cc1F | –
12 | 4.1 | 0.29 nM | 0.07 nM | COc1ncc(-c2ccc3nc(N)nc(-c4ccncc4)c3c2)cc1NS(=O)(=O)c1ccc(F)cc1F | –
13 | – | – | 72.3 nM | COc1ncc(-c2sc3ncnc(-c4ccncc4)c3c2C)cc1NS(=O)(=O)c1ccc(F)cc1F | –
14 | 105 | 218 nM | 2.07 nM | COc1ncc(-c2cc3c(-c4ccncc4)ncnc3s2)cc1NS(=O)(=O)c1ccc(F)cc1F | IC50 (SK-OV-3): 3740 nM; Papp B→A at 1.5 h, 10 µM [3]: 4.5 ×10⁻⁶ cm/s; IC50 (A549): 3180 nM; Papp at 5 h [4]: 8 ×10⁻⁶ cm/s; Papp A→B at 1.5 h, 10 µM [5]: 5.6 ×10⁻⁶ cm/s; efflux ratio [6]: 0.8; IC50 [7]: 13.3 nM; IC50 (NCI-H1975): 1070 nM; IC50 [8]: 420 nM; IC50 [9]: 21.1 nM; IC50 (T47D): 660 nM; IC50 [10]: 22.5 nM; IC50 [11]: 84.6 nM; IC50 (U-87 MG): 4400 nM
15 | 3 | 3.04 nM | 1.02 nM | COc1ncc(-c2cc3c(-c4ccncc4)ccnc3cn2)cc1NS(=O)(=O)c1ccc(F)cc1F | –
16 | 172 | 25.8 nM | 0.15 nM | O=S(=O)(Nc1cc(-c2cc3c(-c4ccncc4)ncnc3s2)cnc1Cl)c1ccc(Cl)s1 | –
17 | 1.9 | 66.7 nM | 34.7 nM | COc1ncc(-c2cnc3nccc(-c4ccncc4)c3c2)cc1NS(=O)(=O)c1ccc(F)cc1F | –
18 | 52 | 67.9 nM | 1.3 nM | COc1ncc(-c2cc3c(-c4ccncc4)ncnc3s2)cc1NS(=O)(=O)c1ccc(Cl)s1 | –
19 | 233 | 53.6 nM | 0.23 nM | O=S(=O)(Nc1cc(-c2cc3c(-c4ccncc4)ncnc3s2)cnc1Cl)c1ccc(F)cc1F | IC50 (SK-OV-3): 5200 nM; Papp B→A at 1.5 h, 10 µM [3]: 6.9 ×10⁻⁶ cm/s; IC50 (A549): 8440 nM; Papp at 5 h [4]: 7 ×10⁻⁶ cm/s; Papp A→B at 1.5 h, 10 µM [5]: 4.8 ×10⁻⁶ cm/s; efflux ratio [6]: 1.4; IC50 [7]: 3.1 nM; IC50 (NCI-H1975): 2200 nM; IC50 [8]: 2940 nM; IC50 [9]: 10.2 nM; IC50 (T47D): 1520 nM; IC50 [10]: 3.6 nM; IC50 (U-87 MG): 4430 nM
20 | 100 | 363 nM | 3.6 nM | COc1ncc(-c2cc3c(-c4ccncc4)ncnc3s2)cc1NS(=O)(=O)c1ccc(C#N)cc1 | –
21 | – | – | > 2500 nM | COc1ncc(-c2cc3c(-c4ccncc4)ncnc3s2)cc1F | –
